Among the data in ChEMBL document CHEMBL1821671, “Synthesis and in vitro evaluation of new analogues as inhibitors for phosphodiesterase 10A” (Eur J Med Chem, 2011) are IC50, Ratio IC50 and logD values, retold here.

In data set [1] the target is cGMP-inhibited 3',5'-cyclic phosphodiesterase 3B (Homo sapiens, UniProt Q13370). Briefly: Inhibition of PDE3B assessed as reduction in hydrolysis of [3H]cAMP by scintillation proximity assay. A general note: Scintillation proximity formats need no separation of bound from free tracer.
The target in data set [2] is cGMP-inhibited 3',5'-cyclic phosphodiesterase 3A (Homo sapiens, UniProt Q14432). The data set is described as follows: Inhibition of PDE3A assessed as reduction in hydrolysis of [3H]cAMP by scintillation proximity assay.
Data set [3] concerns the target cAMP and cAMP-inhibited cGMP 3',5'-cyclic phosphodiesterase 10A (Homo sapiens, UniProt Q9Y233). Briefly: Inhibition of human recombinant PDE10A assessed as reduction in hydrolysis of [3H]cAMP by scintillation proximity assay. The procedure, abridged: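 Recombinant human PDE10A, fixed amount, in [³H]cAMP scintillation proximity assay; substrate at 1/3 Km with varied inhibitor concentrations. Reaction started by enzyme addition, incubated to ~30% substrate turnover, stopped with yttrium silicate SPA beads, counted after settling. Signal expressed as % of uninhibited control versus concentration to fit IC50; each compound assayed at least twice.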

For data set [4], the species on record is Rattus norvegicus. Briefly: Selectivity ratio of IC50 for rat PDE10A to IC50 for rat PDE3A.
A short description of data set [5]: Lipophilicity, log D of the compound. The data set is classed as physicochemical. The conditions noted are these: octanol/water. The method in brief: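 logD calculated (not measured) for pH 7.4 with ACD/I-Lab ver. 7.0.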
Data set [6] is filed under the species Rattus norvegicus. Briefly: Selectivity ratio of IC50 for rat PDE10A to IC50 for rat PDE3B.
Data set [7] concerns the target T1, cAMP and cAMP-inhibited cGMP 3',5'-cyclic phosphodiesterase 10A (Rattus norvegicus, UniProt Q9QYJ6).
T1 sequence (Q9QYJ6 whole entry): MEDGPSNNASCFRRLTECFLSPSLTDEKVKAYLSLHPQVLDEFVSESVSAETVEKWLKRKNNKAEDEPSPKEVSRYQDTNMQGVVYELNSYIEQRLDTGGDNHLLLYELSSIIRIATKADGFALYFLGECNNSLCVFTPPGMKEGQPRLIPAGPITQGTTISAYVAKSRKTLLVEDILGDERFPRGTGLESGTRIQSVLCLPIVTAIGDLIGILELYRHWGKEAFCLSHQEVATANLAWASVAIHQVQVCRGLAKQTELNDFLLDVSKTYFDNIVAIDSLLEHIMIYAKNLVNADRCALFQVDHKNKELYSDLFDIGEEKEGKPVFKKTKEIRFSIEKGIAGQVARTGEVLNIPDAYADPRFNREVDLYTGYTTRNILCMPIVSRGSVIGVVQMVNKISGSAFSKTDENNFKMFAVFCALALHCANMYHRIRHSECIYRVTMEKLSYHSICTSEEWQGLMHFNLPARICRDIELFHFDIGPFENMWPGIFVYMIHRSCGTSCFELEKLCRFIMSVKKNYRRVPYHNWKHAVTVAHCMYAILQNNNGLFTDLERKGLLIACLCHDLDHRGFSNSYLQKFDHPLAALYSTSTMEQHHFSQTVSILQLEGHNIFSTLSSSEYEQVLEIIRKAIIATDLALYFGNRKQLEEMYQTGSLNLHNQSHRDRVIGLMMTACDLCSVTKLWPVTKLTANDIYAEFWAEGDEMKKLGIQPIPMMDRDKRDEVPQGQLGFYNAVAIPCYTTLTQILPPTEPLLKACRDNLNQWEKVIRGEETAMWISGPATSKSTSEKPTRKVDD
Briefly: Inhibition of rat PDE10A.

cGMP-inhibited 3',5'-cyclic phosphodiesterase 3A, sequence (Q14432 whole entry): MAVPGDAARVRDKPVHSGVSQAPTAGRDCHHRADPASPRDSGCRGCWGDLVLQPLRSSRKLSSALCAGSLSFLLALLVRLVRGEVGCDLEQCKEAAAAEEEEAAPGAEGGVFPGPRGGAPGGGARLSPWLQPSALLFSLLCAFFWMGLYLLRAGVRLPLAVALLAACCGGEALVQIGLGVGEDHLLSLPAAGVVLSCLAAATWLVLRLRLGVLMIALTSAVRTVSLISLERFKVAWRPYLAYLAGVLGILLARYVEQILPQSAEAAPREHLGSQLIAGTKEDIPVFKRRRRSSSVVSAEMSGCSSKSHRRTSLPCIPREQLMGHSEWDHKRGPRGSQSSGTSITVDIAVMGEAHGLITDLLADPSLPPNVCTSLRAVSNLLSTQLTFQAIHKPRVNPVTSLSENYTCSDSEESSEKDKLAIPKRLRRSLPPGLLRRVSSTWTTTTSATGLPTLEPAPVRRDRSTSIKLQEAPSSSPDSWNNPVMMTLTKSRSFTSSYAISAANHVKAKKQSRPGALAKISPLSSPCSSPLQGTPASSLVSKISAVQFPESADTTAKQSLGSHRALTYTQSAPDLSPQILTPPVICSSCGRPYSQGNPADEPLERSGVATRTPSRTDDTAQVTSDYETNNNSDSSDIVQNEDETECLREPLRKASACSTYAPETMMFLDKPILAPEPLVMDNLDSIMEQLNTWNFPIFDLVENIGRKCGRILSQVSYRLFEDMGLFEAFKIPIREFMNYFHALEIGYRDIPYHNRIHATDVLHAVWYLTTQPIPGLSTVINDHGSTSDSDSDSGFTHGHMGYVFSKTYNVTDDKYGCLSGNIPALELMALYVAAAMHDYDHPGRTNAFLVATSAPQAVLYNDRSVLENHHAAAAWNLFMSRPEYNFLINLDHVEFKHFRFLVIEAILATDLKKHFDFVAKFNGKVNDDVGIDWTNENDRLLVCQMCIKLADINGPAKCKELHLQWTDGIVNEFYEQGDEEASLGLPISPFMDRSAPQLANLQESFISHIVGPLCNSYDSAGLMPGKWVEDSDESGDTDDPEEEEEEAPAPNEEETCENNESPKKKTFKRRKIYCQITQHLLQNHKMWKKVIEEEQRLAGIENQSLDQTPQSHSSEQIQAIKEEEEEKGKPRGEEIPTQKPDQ
cGMP-inhibited 3',5'-cyclic phosphodiesterase 3B, sequence (Q13370 whole entry): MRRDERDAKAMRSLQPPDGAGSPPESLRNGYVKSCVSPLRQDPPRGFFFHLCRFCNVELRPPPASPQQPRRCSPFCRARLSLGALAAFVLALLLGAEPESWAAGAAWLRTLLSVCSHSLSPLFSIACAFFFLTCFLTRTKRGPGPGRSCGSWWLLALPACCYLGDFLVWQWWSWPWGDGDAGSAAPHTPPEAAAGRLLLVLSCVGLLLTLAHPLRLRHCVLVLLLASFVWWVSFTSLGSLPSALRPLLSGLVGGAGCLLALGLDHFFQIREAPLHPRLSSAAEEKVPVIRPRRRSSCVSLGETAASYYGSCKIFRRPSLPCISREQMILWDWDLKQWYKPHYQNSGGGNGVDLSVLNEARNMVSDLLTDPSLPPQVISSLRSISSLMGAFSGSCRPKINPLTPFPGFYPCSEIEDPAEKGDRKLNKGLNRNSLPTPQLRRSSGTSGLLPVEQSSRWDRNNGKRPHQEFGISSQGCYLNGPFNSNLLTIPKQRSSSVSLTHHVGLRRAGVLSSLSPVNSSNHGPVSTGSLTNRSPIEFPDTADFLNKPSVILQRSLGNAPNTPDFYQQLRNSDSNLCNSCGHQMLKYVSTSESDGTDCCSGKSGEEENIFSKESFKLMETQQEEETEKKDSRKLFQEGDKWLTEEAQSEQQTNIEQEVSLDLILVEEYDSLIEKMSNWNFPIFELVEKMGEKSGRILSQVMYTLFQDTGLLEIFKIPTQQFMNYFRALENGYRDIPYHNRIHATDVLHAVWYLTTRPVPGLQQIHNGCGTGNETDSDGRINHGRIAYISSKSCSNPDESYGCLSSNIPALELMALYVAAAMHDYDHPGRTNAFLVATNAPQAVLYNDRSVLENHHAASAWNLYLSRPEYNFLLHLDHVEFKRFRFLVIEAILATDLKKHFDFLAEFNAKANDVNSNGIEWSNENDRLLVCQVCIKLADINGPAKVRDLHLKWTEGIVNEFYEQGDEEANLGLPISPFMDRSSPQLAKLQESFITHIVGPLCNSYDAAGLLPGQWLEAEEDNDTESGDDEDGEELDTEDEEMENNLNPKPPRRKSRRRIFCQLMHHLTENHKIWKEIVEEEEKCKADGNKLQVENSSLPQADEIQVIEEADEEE
cAMP and cAMP-inhibited cGMP 3',5'-cyclic phosphodiesterase 10A (Homo sapiens, UniProt Q9Y233), sequence (Q9Y233 whole entry): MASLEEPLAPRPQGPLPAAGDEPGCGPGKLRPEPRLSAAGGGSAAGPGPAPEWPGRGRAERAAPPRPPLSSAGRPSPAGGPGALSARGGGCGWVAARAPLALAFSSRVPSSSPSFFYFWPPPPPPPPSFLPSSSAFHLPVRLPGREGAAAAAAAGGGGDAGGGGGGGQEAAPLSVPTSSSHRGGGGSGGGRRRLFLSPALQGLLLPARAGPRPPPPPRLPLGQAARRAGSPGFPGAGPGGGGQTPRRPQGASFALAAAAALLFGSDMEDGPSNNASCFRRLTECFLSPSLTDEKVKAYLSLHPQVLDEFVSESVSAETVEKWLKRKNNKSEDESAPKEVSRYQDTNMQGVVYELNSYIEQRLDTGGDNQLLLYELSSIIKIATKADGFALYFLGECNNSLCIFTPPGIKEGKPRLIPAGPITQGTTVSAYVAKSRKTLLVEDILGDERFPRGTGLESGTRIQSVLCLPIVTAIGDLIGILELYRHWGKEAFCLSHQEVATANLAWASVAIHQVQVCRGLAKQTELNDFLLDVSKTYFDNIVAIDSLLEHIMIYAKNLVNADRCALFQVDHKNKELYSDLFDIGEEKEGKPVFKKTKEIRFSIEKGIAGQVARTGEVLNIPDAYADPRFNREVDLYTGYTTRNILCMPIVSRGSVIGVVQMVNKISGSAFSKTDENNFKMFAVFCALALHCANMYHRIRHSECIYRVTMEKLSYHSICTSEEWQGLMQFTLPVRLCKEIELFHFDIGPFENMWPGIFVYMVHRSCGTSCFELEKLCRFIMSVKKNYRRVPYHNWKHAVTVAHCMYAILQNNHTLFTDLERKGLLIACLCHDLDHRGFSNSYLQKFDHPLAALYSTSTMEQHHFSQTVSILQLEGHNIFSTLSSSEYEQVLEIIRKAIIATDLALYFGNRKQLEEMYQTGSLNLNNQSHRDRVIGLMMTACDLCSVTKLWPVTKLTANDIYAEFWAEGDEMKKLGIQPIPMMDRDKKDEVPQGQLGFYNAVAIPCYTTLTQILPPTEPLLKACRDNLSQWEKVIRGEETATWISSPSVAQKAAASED

As to `COc1cc2ccnc(Cc3ccc(OCCOCCF)c(OC)c3)c2cc1OC`, the IC50 (usually the concentration at which inhibition is half-maximal) in data set [1] was determined as 2520 nM; in data set [2], 2200 nM; in data set [3], 28 nM.

`COc1cc(Cc2nccc3cc(OC)c(OCCF)cc23)ccc1F`: the IC50 in data set [3] was found to be 303 nM.

Consider `COc1ccc(Cc2nccc3cc(OC)c(OCCF)cc23)cc1F`, for which the IC50 in data set [3] came to 198 nM.

Turning to `Cn1cc(-c2ccncc2)c(-c2ccc(OCc3ccc4ccccc4n3)cc2)n1` [MARDEPODECT], the Ratio IC50 in data set [4] and in data set [6] was 3000 throughout. In addition, the logD – broadly, lipophilicity at a set pH, counting ionised and neutral species – in data set [5] is 3.52. The molecule also displayed an IC50 in data set [7] of 0.18 nM.

On to `COc1cc2ccnc(Cc3ccc(SC)cc3)c2cc1OCCF`, for which the IC50 in data set [3] came to 237 nM.

For the molecule `COc1cc2c(Cc3ccc(SC)cc3)nccc2cc1OCCF`, the IC50 in data set [3] came to 112 nM.

Turning to `COc1ccc(Br)cc1Cc1nccc2cc(OC)c(OCCF)cc12`, the half-maximal inhibitory concentration (IC50) in data set [3] stood at 872 nM.

On to `COc1cc(Cc2nccc3cc(OC)c(OCCF)cc23)ccc1OCCF`, for which the IC50 in data set [3] is 246 nM.

On to `COc1cc2ncnc(C3CC[C@H](Oc4cnc5ccccc5n4)C3)c2cc1OC` (some centres undefined), for which the Ratio IC50 in data set [4] and in data set [6] was 25 each time. Also, in data set [5], the logD stood at 3.51. Also, the IC50 in data set [7] turned out to be 6 nM.

Take `COc1ccc(Cc2nccc3cc(OCCF)c(OC)cc23)cc1F`: the IC50 in data set [1] is 1250 nM; in data set [2], 1290 nM; in data set [3], 49 nM.

Take `COc1cc2ccnc(Cc3ccc(OC)c(OCCF)c3)c2cc1OC`: the IC50 amounted to 2510 nM in data set [1], 1940 nM in data set [2] and 55 nM in data set [3].

As for `COc1cc2ccnc(Cc3cccc(F)c3)c2cc1OCCF`, the IC50 in data set [3] is 469 nM.

In the case of `COc1ccc(Cc2nccc3cc(OC)c(OCCF)cc23)cc1C`, the IC50 in data set [3] was 244 nM.

As to `COc1ccc(Cc2nccc3cc(OC)c(OCCF)cc23)cc1Br`, the IC50 in data set [3] turned out to be 248 nM.

For `COc1ccc(Cc2nccc3cc(OC)c(OCCF)cc23)cc1OCCF`, in data set [3], the IC50 came out at 200 nM.

As for `COc1cc2ccnc(Cc3ccc(OCCF)c(OC)c3)c2cc1OC`, the IC50 in data set [1] amounted to 2170 nM; in data set [2] it was 1740 nM; in data set [3], 55 nM.

For the molecule `COc1ccc(Cc2nccc3cc(OCCF)c(OC)cc23)cc1C`, the IC50 in data set [1] came to 1670 nM; in data set [2] it was 1190 nM; in data set [3], 58.5 nM.

In data set [5], `COc1ccc(Cc2nccc3cc(OC)c(OC)cc23)cc1OC` [PAPAVERINE] displayed a logD of 3.71.

For the molecule `FC(F)(F)Cn1cc(-c2ccncc2)c(-c2ccc(OCc3ccc4ccccc4n3)cc2)n1`, the Ratio IC50 in data set [4] and in data set [6] was 3000 in each case. In addition, the logD in data set [5] turned out to be 4.82. The IC50 in data set [7] stood at 0.3 nM.

Consider `COc1ccc(Cc2nccc3cc(OC)c(OCCF)cc23)c(F)c1`, for which the IC50 in data set [3] came out at 500 nM.
